Measurements reported in ChEMBL document CHEMBL1134408, “Antitumor agents. 207. Design, synthesis, and biological testing of 4beta-anilino-2-fluoro-4'-demethylpodophyllotoxin analogues as cytotoxic and antiviral agents” (2001).
Converted amounts (≈) assume the structure as drawn.

Assays:
A549 [1] = test: % inhibition against A549 cells (lung cancer) at 4 ug/mL; assay type: functional; details: Homo sapiens
MCF7 [2] = test: % inhibition against MCF-7 cells (breast cancer) at 0.4 ug/mL; assay type: functional; details: Homo sapiens
MCF7 [3] = test: % inhibition against MCF-7 cells (breast cancer) at 0.04 ug/mL; assay type: functional; details: Homo sapiens
CAKI-1 [4] = test: % inhibition against CAKI-1 cells(renal carcinoma) at 0.4 ug/mL.; assay type: functional; details: Homo sapiens
CAKI-1 [5] = test: % inhibition against CAKI-1 cells(renal carcinoma) at 4 ug/mL.; assay type: functional; details: Homo sapiens
[6] = % inhibition against KB cells (nasopharyngeal carcinoma) at 0.04 ug/mL; assay type: functional; details: Homo sapiens
HEL = test: Inhibitory activity against HEL cells; assay type: functional; details: Homo sapiens, read-out: ED50 (the source's name)
Summary of the method: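 Human embryonic lung fibroblasts in MEM/10% FBS, 6% CO2, seeded at 50 000 cells/mL with a drug dilution series. Exposure 15 days; viability and cell counts by trypan blue. ED50 (50% growth reduction versus untreated cells) interpolated from dose–response data.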

CAKI-1 [7] = test: % inhibition against CAKI-1 cells(renal carcinoma) at 0.04 ug/mL.; assay type: functional; details: Homo sapiens
[8] = Selectivity index (ED50/ID50) value of the compound; assay type: functional
Summary of the method: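 Ratio of ED50 for growing HEL cells (15-day trypan blue count) to ID50 against Towne strain CMV in HEL fibroblasts.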

A549 [9] = test: % inhibition against A549 cells (lung cancer) at 0.04 ug/mL; assay type: functional; details: Homo sapiens
MCF7 [10] = test: % inhibition against MCF-7 cells (breast cancer) at 4 ug/mL; assay type: functional; details: Homo sapiens
Human betaherpesvirus 5 = test: Inhibitory activity against human cytomegalovirus (HCMV); assay type: functional; details: for IC50: read-out: ID50 (the source's name)
Summary of the method: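 Confluent HEL fibroblasts infected with Towne strain CMV at 1–2 PFU/cell, with or without a drug dilution series. Antiviral effect read either as extracellular virus yield (day-6 supernatant titred by plaque assay on HEL, counted at 2 weeks) or as viral DNA by 32P-CMV-probe dot hybridization with scintillation counting of dots.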

[11] = % inhibition against KB cells (nasopharyngeal carcinoma) at 4 ug/mL; assay type: functional; details: Homo sapiens
A549 [12] = test: % inhibition against A549 cells (lung cancer) at 0.4 ug/mL; assay type: functional; details: Homo sapiens
[13] = % inhibition against KB cells (nasopharyngeal carcinoma) at 0.4 ug/mL; assay type: functional; details: Homo sapiens
Vero [14] = test: Minimum inhibitory concentration for cell growth inhibition (Herpesvirus activity); assay type: functional; details: Chlorocebus sabaeus
Summary of the method: (§1)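 Cells seeded at 50 000 cells/mL with a drug dilution series, exposed 2 days; cell number by sulforhodamine B staining. ED25 interpolated from dose–response as the concentration cutting absorbency by 25%. MIC = lowest dilution giving detectable growth inhibition. Triplicate wells; absorbency within 5%, ED25 within 30% across independent tests.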

[15] = GI values against KB cells (nasopharyngeal carcinoma); assay type: functional; details: Homo sapiens
Human alphaherpesvirus 1 [16] = test: Minimum inhibitory concentration against herpesvirus simplex 1; assay type: functional
Summary of the method: (§2)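 Plaque elimination in pre-formed confluent Vero monolayers, HSV-1 strain KOS or HSV-2 strain 186, ~100 PFU inoculum for 30 min. Overlay medium had 0.5% calf serum, 1% carboxymethylcellulose and drug dilutions. Crystal violet fix/stain at 2 days; macroscopic plaques scored. ED100 = dilution fully eliminating plaques without monolayer toxicity. MIC = lowest dilution reducing plaque size/number. Repeated at least twice.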

Human alphaherpesvirus 2 [17] = test: Effective dose required to inhibit 100% against herpesvirus simplex 2; assay type: functional; summary of the method: as §2
CAKI-1 [18] = test: GI values against CAKI-1 cells(renal carcinoma); assay type: functional; details: Homo sapiens
Vero [19] = test: Effective dose required to inhibit 25% of cell growth (Herpesvirus activity); assay type: functional, Chlorocebus sabaeus; summary of the method: as §1
A549 [20] = test: GI values against A549 cells (lung cancer); assay type: functional; details: Homo sapiens
Human alphaherpesvirus 2 [21] = test: Minimum inhibitory concentration against herpesvirus simplex 2; assay type: functional; summary of the method: as §2
Human alphaherpesvirus 1 [22] = test: Effective dose required to inhibit 100% against herpesvirus simplex 1; assay type: functional; summary of the method: as §2
Homo sapiens = species on record: Homo sapiens; test: Cytotoxicity against HEL cells

Structure (SMILES) | inhibition at 4 µg/mL (A549 [1]) [%] | inhibition at 0.4 µg/mL (MCF7 [2]) [%] | inhibition at 0.04 µg/mL (MCF7 [3]) [%] | inhibition at 0.4 µg/mL (CAKI-1 [4]) [%] | inhibition at 4 µg/mL (CAKI-1 [5]) [%] | inhibition at 0.04 µg/mL [6] [%] | EC50 (HEL) [nM] | inhibition at 0.04 µg/mL (CAKI-1 [7]) [%] | SI [8] | inhibition at 0.04 µg/mL (A549 [9]) [%] | inhibition at 4 µg/mL (MCF7 [10]) [%] | ID90 (Human betaherpesvirus 5) [nM] | IC50 (Human betaherpesvirus 5) [nM] | inhibition at 4 µg/mL [11] [%] | inhibition at 0.4 µg/mL (A549 [12]) [%] | inhibition at 0.4 µg/mL [13] [%] | GI50 [15] [nM] | GI50 (CAKI-1 [18]) [nM] | GI50 (A549 [20]) [nM] | further results
COc1cc([C@@H]2c3cc4c(cc3[C@@H](Nc3ccc(C#N)cc3)[C@H]3COC(=O)[C@]23F)OCO4)cc(OC)c1O | 52.5 | 8.2 | 7.7 | 9.5 | 28.4 | 5 | 8430 | 7.9 | 11.1 | 11.1 | 45.8 | 4290 | 760 | 30.5 | 11.9 | 4.2 |  |  |  | 
COc1cc([C@@H]2c3cc4c(cc3[C@@H](O)[C@H]3COC(=O)[C@]23F)OCO4)cc(OC)c1O | 78.1 | 21.8 | 0 | 10.6 | 39 | 0 | 8200 | 0 | < 1.6 | 0 | 53.8 | >5000 | > 5000 | 64 | 34.3 | 25.6 |  |  |  | 
COc1cc([C@@H]2c3cc4c(cc3[C@H](O)[C@H]3COC(=O)[C@]23F)OCO4)cc(OC)c1OC | 73.1 | 48 | 34.2 | 39.7 | 40.5 | 53.3 |  | 18.1 |  | 59.4 | 51 | >5000 | > 5000 | 87.4 | 69.6 | 72 | 31.6 | > 10000 | 3980 | MIC (Vero [14]): 0.8 µM (≈ 0.346 µg/mL); MIC (Human alphaherpesvirus 1 [16]): 1 µM (≈ 0.432 µg/mL); ED100 (Human alphaherpesvirus 2 [17]): 1000 nM; ED25 (Vero [19]): 1000 nM; MIC (Human alphaherpesvirus 2 [21]): 0.1 µM (≈ 0.0432 µg/mL); ED100 (Human alphaherpesvirus 1 [22]): 10 µM
COc1cc([C@@H]2c3cc4c(cc3[C@@H](Nc3ccc(C#N)cc3)[C@H]3COC(=O)[C@H]23)OCO4)cc(OC)c1O |  |  |  |  |  |  |  |  |  |  |  |  | 620 |  |  |  |  |  |  | 
COc1cc([C@@H]2c3cc4c(cc3[C@H](O[Si](C)(C)C(C)(C)C)[C@H]3COC(=O)[C@]23F)OCO4)cc(OC)c1OC |  |  |  |  |  |  |  |  |  |  |  |  |  |  |  |  |  |  |  | MIC (Vero [14]): 6 µM (≈ 3.28 µg/mL); ED25 (Vero [19]): 25000 nM
COc1cc([C@@H]2c3cc4c(cc3[C@@H](Nc3ccc(N)cc3)[C@H]3COC(=O)[C@H]23)OCO4)cc(OC)c1O |  |  |  |  |  |  |  |  |  |  |  |  | 1250 |  |  |  | 794 | 316 | 316 | 
COc1cc([C@@H]2c3cc4c(cc3[C@@H](Nc3ccc(F)cc3)[C@H]3COC(=O)[C@H]23)OCO4)cc(OC)c1O |  |  |  |  |  |  |  |  |  |  |  |  | 650 |  |  |  | 251 | 316 | 251 | 
COc1cc([C@@H]2c3cc4c(cc3[C@@H](Nc3ccc([N+](=O)[O-])cc3)[C@H]3COC(=O)[C@H]23)OCO4)cc(OC)c1O |  |  |  |  |  |  |  |  |  |  |  |  | 350 |  |  |  | 501 | 158 | 158 | 
COc1cc([C@@H]2c3cc4c(cc3[C@@H](Nc3ccc([N+](=O)[O-])cc3)[C@H]3COC(=O)[C@]23F)OCO4)cc(OC)c1O | 51.8 | 7.3 | 0.9 | 2.6 | 21.9 | 0 | 6090 | 0.8 | 4.2 | 0 | 42.1 | 4600 | 1450 | 41.6 | 6.5 | 3.8 | > 10000 | > 10000 | 3980 | 
COc1cc([C@@H]2c3cc4c(cc3[C@@H](O[C@@H]3O[C@@H]5CO[C@@H](C)O[C@H]5[C@H](O)[C@H]3O)[C@H]3COC(=O)[C@H]23)OCO4)cc(OC)c1O [ETOPOSIDE] |  |  |  |  |  |  |  |  | 8.4 |  |  |  | 1030 |  |  |  | 200 | 6310 | 6310 | ED50 (Homo sapiens): 8640 nM
COc1cc([C@@H]2c3cc4c(cc3[C@@H](Nc3ccc(F)cc3)[C@H]3COC(=O)[C@]23F)OCO4)cc(OC)c1O | 61.4 | 20 | 13.2 | 15.3 | 44.3 | 7.5 | 6100 | 10.3 | 6.2 | 16.1 | 61.2 | 4470 | 970 | 70.9 | 26.2 | 10.1 | 2000 | > 10000 | 2000 | 
COc1cc([C@@H]2c3cc4c(cc3[C@H](O)[C@H]3COC(=O)[C@H]23)OCO4)cc(OC)c1OC [PODOFILOX] |  |  |  |  |  |  |  |  |  |  |  |  | < 100 |  |  |  |  | 100 | 7.94 | MIC (Vero [14]): 0.008 µM (≈ 0.00332 µg/mL); MIC (Human alphaherpesvirus 1 [16]): 0.01 µM (≈ 0.00414 µg/mL); ED100 (Human alphaherpesvirus 2 [17]): 100 nM; ED25 (Vero [19]): 20 nM; MIC (Human alphaherpesvirus 2 [21]): 0.01 µM (≈ 0.00414 µg/mL); ED100 (Human alphaherpesvirus 1 [22]): 0.05 µM
COc1cc([C@@H]2c3cc4c(cc3[C@@H](Nc3ccc5c(c3)OCCC5=O)[C@H]3COC(=O)[C@H]23)OCO4)cc(OC)c1O |  |  |  |  |  |  |  |  |  |  |  |  |  |  |  |  | 631 | 126 | 100 | 
COc1cc([C@@H]2c3cc4c(cc3[C@@H](Nc3ccc(N)cc3)[C@H]3COC(=O)[C@]23F)OCO4)cc(OC)c1O | 51 | 5.8 | 0 | 2.5 | 38 | 0 | 7500 | 0 | 3 | 0 | 48.1 | 5020 | 2540 | 61.5 | 7.7 | 7.5 | 3980 | > 10000 | 3980 | 
COc1cc([C@@H]2c3cc4c(cc3[C@H](O[Si](C)(C)C(C)(C)C)[C@H]3COC(=O)[C@H]23)OCO4)cc(OC)c1OC |  |  |  |  |  |  |  |  |  |  |  |  |  |  |  |  |  |  |  | MIC (Vero [14]): 3 µM (≈ 1.59 µg/mL); MIC (Human alphaherpesvirus 1 [16]): 1 µM (≈ 0.529 µg/mL); ED100 (Human alphaherpesvirus 2 [17]): 1000 nM; ED25 (Vero [19]): 6000 nM; MIC (Human alphaherpesvirus 2 [21]): 0.1 µM (≈ 0.0529 µg/mL); ED100 (Human alphaherpesvirus 1 [22]): 10 µM
